This passage reports IC50 results from ChEMBL document CHEMBL5346918, “Design, synthesis and biological evaluation of Nucleosidic CD99 inhibitors that selectively reduce Ewing sarcoma viability” (Eur J Med Chem, 2023).

Where only a bound is given, the exact number is not on record here.

Common to all, as to assay type: functional
Assay [1] in a line: Cytotoxicity against human A4573 cells assessed as reduction in cell viability incubated for 48 hrs by CellTiter-Blue reagent based […] assay. As to conditions: A4573, 48 h. The method, boiled down: (§1)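 Cells seeded and grown to 60–80% confluency (usually 18–24 h), then treated 48 h with a range of concentrations prepared in each line's medium. CellTiter-Blue reagent added at the end of treatment and incubated 3–5 h at 37 °C, 5% CO₂. Fluorescence read at 560 nm excitation and 590 nm emission. IC50 from nonlinear regression, log(inhibitor) vs. normalized response.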

The test system of assay [2] is TC-32. The assay can be described thus: Cytotoxicity against human TC-32 cells assessed as reduction in cell viability incubated for 48 hrs by CellTiter-Blue reagent based […] assay. As to conditions: TC-32, 48 h. Summed up: as §1
The nature of assay [3]: Cytotoxicity against human TC71 cells assessed as reduction in cell viability incubated for 48 hrs by CellTiter-Blue reagent based […] assay. As to conditions: TC-71, 48 h. The method, boiled down: as §1
(Alamar Blue is a resazurin reagent that responds to reducing activity.)

The test system of assay [4] is SAOS-2. The assay can be described thus: Cytotoxicity against human SAOS-2 cells assessed as reduction in cell viability incubated for 48 hrs by CellTiter-Blue reagent based […] assay. As to conditions: SAOS-2, 48 h. The method, boiled down: as §1
Assay [5] has as its system U2OS. Nature of the assay: Cytotoxicity against human U2OS cells assessed as reduction in cell viability incubated for 48 hrs by CellTiter-Blue reagent based […] assay. Summed up:
as §1

For orientation: IC50 means the concentration at which inhibition is half-maximal. In the case of `CSC[C@H]1O[C@@H](n2cnc3c(N)nc(SC)nc32)[C@@H](F)[C@@H]1O`, the concentration for half-maximal inhibition (IC50) in assay [1], in assay [2], in assay [3], in assay [4] and in assay [5] was no less than 50 µM throughout.

On to `Nc1nc(Cl)nc2c1ncn2[C@@H]1O[C@H](CN2CCOCC2)[C@@H](O)[C@@H]1F`, for which the 50% inhibitory concentration (IC50) in assay [2], in assay [3], in assay [4] and in assay [5] was no less than 100 µM each time.

`Nc1ncnc2c1ncn2[C@@H]1O[C@H](CN2CCOCC2)[C@@H](O)[C@@H]1F`: the half-inhibitory concentration (IC50) in assay [1], in assay [2], in assay [3], in assay [4] and in assay [5] was no less than 50 µM throughout.

As to `Nc1nc(-c2ccoc2)nc2c1ncn2[C@H]1C[C@H](O)[C@@H](CO)O1`, the concentration for half-maximal inhibition (IC50) in assay [1] was found to be 77.5 µM; in assay [2], 55 µM; in assay [3], 67.8 µM; in assay [4], 172 µM; in assay [5], 199 µM.

Take `Nc1nc(-c2ccncc2)nc2c1ncn2[C@@H]1O[C@H](CO)[C@@H](O)[C@@H]1F`: the IC50 in assay [1], in assay [2], in assay [3], in assay [4] and in assay [5] was no less than 50 µM throughout.

On to `Nc1ncnc2c1ncn2[C@@H]1C[C@@H](O)[C@H](C(=O)O)O1`, for which the IC50 in assay [1], in assay [2], in assay [3], in assay [4] and in assay [5] was no less than 50 µM each time.

On to `Nc1ncnc2c1ncn2[C@H]1C[C@H](O)[C@@H](C(=O)O)O1`, for which the IC50 in assay [1], in assay [2], in assay [3], in assay [4] and in assay [5] was no less than 50 µM in each case.

Take `Nc1nc(-c2ccsc2)nc2c1ncn2[C@@H]1O[C@H](CO)[C@@H](O)[C@@H]1F`: the IC50 in assay [1], in assay [2], in assay [3], in assay [4] and in assay [5] was no less than 50 µM each time.

For the compound `Nc1ncnc2c1ncn2[C@@H]1O[C@H](C(=O)O)[C@@H](O)[C@H]1F`, the IC50 in assay [1], in assay [2], in assay [3], in assay [4] and in assay [5] was no less than 50 µM in each case.

For the compound `Nc1ncnc2c1ncn2[C@H]1C[C@H](O)[C@@H](CN2CCOCC2)O1`, the IC50 in assay [1], in assay [2], in assay [3], in assay [4] and in assay [5] was no less than 50 µM each time.

Turning to `Nc1nc(Cl)nc2c1ncn2[C@@H]1O[C@H](COc2cc(C(=O)O)cc(C(=O)O)c2)[C@@H](O)[C@@H]1F`, the IC50 in assay [2] was no less than 100 µM; in assay [3] it was 96.7 µM; in assay [4] it was 86.5 µM; in assay [5], no less than 100 µM.

Regarding `Nc1nc(N2CCOCC2)nc2c1ncn2[C@@H]1O[C@H](CN2CCOCC2)[C@@H](O)[C@@H]1F`, the concentration for half-maximal inhibition (IC50) in assay [2], in assay [3], in assay [4] and in assay [5] was no less than 100 µM each time.

On to `Nc1nc(Cl)nc2c1ncn2[C@H]1C[C@H](O)[C@@H](CN2CCOCC2)O1`, for which the concentration for half-maximal inhibition (IC50) is no less than 100 µM in assay [2], no less than 100 µM in assay [3], 97.3 µM in assay [4] and no less than 100 µM in assay [5].

Turning to `C=C1O[C@@H](n2cnc3c(N)nc(N4CCOCC4)nc32)[C@@H](F)[C@@H]1O`, the 50% inhibitory concentration (IC50) in assay [2] is 98 µM; in assay [3], no less than 100 µM; in assay [4], 97.3 µM; in assay [5] it was 67 µM.

As for `Nc1nc(Cl)nc2c1ncn2[C@H]1C[C@H](O)[C@@H](COc2cc(C(=O)O)cc(C(=O)O)c2)O1`, the IC50 in assay [2], in assay [3], in assay [4] and in assay [5] was no less than 100 µM each time.
